Experimental data reported in ChEMBL document CHEMBL1155073, “Molecular recognition of a DNA:RNA hybrid: sub-nanomolar binding by a neomycin-methidium conjugate” (Bioorg Med Chem Lett, 2008).

Tests used:
[1] = Binding affinity to synthetic poly(rA):poly(rU) RNA duplex assessed as association constant at 20 degC
[2] = Binding affinity to synthetic poly(dA-dT):poly(dA-dT) DNA: DNA duplex assessed as melting temperature at 2.2 uM
Method in brief: (§1)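 Thermal denaturation of each nucleic acid (20 µM/bp) with ligand at 2.2 µM, with melting temperatures read from UV and CD melting profiles. ΔTm is taken against the ligand-free Tm0.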

[3] = Binding affinity to synthetic poly(dA):poly(rU) DNA:RNA hybrid assessed as association constant at 20 degC
Method in brief: (§2)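 Apparent association constant is estimated from the UV/CD melting-temperature shift (Eq. 1). Binding stoichiometry n comes from fluorescence titrations, duplex melting enthalpy from DSC, and free ligand is taken as half the total. The value is extrapolated to 20 °C by integrated van't Hoff using dilution-corrected excess-site ITC enthalpies (15, 20, 25 °C) and derived ΔCp. Buffer: 10 mM sodium cacodylate, 0.5 mM EDTA, 100 mM NaCl, pH 5.5.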

[4] = Binding affinity to synthetic poly(dA-dT):poly(dA-dT) DNA:DNA duplex assessed as association constant at 20 degC
Method in brief: as §2

[5] = Binding affinity to synthetic poly(rA):poly(rU) RNA:RNA duplex assessed as melting temperature at 2.2 uM
Method in brief: as §1

[6] = Binding affinity to synthetic poly(dA):poly(rU) DNA:RNA hybrid assessed as melting temperature at 2.2 uM
Method in brief: as §1

[7] = Binding affinity to synthetic poly(rA):poly(rU) DNA:RNA hybrid assessed as association constant at 20 degC
Method in brief: as §2

[8] = Binding affinity to synthetic poly(rA):poly(dT) DNA:RNA hybrid assessed as melting temperature at 2.2 uM
Method in brief: as §1

[9] = Binding affinity to synthetic poly(dA): 2poly(dT) DNA:DNA duplex assessed as change in melting temperature at 2.2 uM
Method in brief: as §1

[10] = Binding affinity to synthetic poly(rA):poly(rU) RNA:RNA duplex assessed as change in melting temperature at 2.2 uM
Method in brief: as §1

[11] = Binding affinity to synthetic poly(dG):poly(dC) DNA:DNA duplex assessed as melting temperature at 2.2 uM
Method in brief: as §1

DNA [12] = test: Binding affinity to calf thymus DNA assessed as melting temperature at 2.2 uM; assay type: nucleic-acid assay; conditions: Bos taurus
Method in brief: as §1

[13] = Binding affinity to synthetic poly(dA):poly(rU) DNA:RNA hybrid assessed as change in melting temperature at 2.2 uM
Method in brief: as §1

[14] = Binding affinity to synthetic poly(dA-dT):poly(dA-dT) DNA:DNA duplex assessed as change in melting temperature at 2.2 uM
Method in brief: as §1

[15] = Binding affinity to synthetic poly(dA):poly(dT) DNA:DNA duplex assessed as melting temperature at 2.2 uM
Method in brief: as §1

[16] = Binding affinity to synthetic A-site RNA assessed as melting temperature at 2.2 uM
Method in brief: as §1

[17] = Binding affinity to synthetic poly(rA):poly(dT) DNA:RNA hybrid assessed as change in melting temperature at 2.2 uM
Method in brief: as §1

DNA [18] = test: Binding affinity to calf thymus DNA assessed as change in melting temperature at 2.2 uM; assay type: nucleic-acid assay; conditions: Bos taurus
Method in brief: as §1

[19] = Binding affinity to synthetic poly(dA):poly(dT) DNA:DNA duplex assessed as change in melting temperature at 2.2 uM
Method in brief: as §1

[20] = Binding affinity to synthetic poly(dA):2poly(dT) DNA:DNA duplex assessed as melting temperature at 2.2 uM
Method in brief: as §1

[21] = Binding affinity to synthetic A-site RNA assessed as change in melting temperature at 2.2 uM
Method in brief: as §1

| SMILES | Ka [1] | Tm [2] | Ka [3] | Ka [4] | Tm [5] | Tm [6] | also measured |
| --- | --- | --- | --- | --- | --- | --- | --- |
| NC[C@@H]1O[C@H](O[C@H]2[C@@H](O)[C@H](O[C@@H]3[C@@H](O)[C@H](N)C[C@H](N)[C@H]3O[C@H]3O[C@H](CN)[C@@H](O)[C@H](O)[C@H]3N)O[C@@H]2CO)[C@H](N)[C@@H](O)[C@@H]1O | 2.6 ×10⁷ /M | 62.9 °C | 9.9 ×10⁶ /M | 7 ×10⁴ /M | 64.7 °C | 65.8 °C |  |
| CC[n+]1c(-c2ccccc2)c2cc(N)ccc2c2ccc(N)cc21 |  | 63.2 °C | 9.3 ×10⁶ /M | 2 ×10⁵ /M | 64.2 °C | 61.8 °C | Ka [7]: 1.8 ×10⁶ /M |
| C[n+]1c(-c2ccc(C(=O)NCCSC[C@H]3O[C@@H](O[C@@H]4[C@@H](O)[C@H](N)C[C@H](N)[C@H]4O[C@H]4O[C@H](CN)[C@@H](O)[C@H](O)[C@H]4N)[C@H](O)[C@@H]3O[C@H]3O[C@@H](CN)[C@@H](O)[C@H](O)[C@H]3N)cc2)c2cc(N)ccc2c2ccc(N)cc21 | 2.1 ×10⁹ /M | 66.2 °C | 4.8 ×10¹⁰ /M | 1 ×10⁶ /M | 77 °C | 90.5 °C | Tm [8]: 82.4 °C; ΔTm [9]: 7.7 °C; ΔTm [10]: 34.3 °C; Tm [11]: > 95 °C; Tm (DNA [12]): > 95 °C; ΔTm [13]: 46.9 °C; ΔTm [14]: 7.4 °C; Tm [15]: 76.1 °C; Tm [16]: 79.8 °C; ΔTm [17]: 20.1 °C; ΔTm (DNA [18]): > 8.1 °C; ΔTm [19]: 7.7 °C; Tm [20]: 75.9 °C; ΔTm [21]: 8.1 °C |
